Screening data deposited in PubChem BioAssay by The Scripps Research Institute Molecular Screening Center.
Most compounds without a hit are left out; they make up all but 4.7% or so of the library.
AHR activator: activates the human aryl hydrocarbon receptor; activation, % at 5 µM; 320,000 compounds, 2.5% hits; AID 2796; AHR-responsive luciferase reporter cells, luminescence; in the data active = activation above about 47%
FXN GAA850 act: activators of GAA850 frataxin (FXN) promoter; 360,000 compounds, 0.56% hits; HEK293 lucGAA850 FXN promoter luciferase reporter, 24 h; percent of 10 µM SAHA response; activation, % at 6 µM;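 active = activation above the average of all compounds screened plus 3 SD, cutoff fixed separately per campaign, cut at about 7.5% in these data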
MC4R antag cAMP: human MC4R antagonism in cAMP assay. P32245. MC4R-expressing cells, MTII-stimulated cAMP, LANCE TR-FRET. inhibition, % at 6.5 µM. 360,000 compounds, 0.48% hits. AID 540295;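 active = inhibition above its plate's cutoff, the mean of tested wells on that plate plus 3 SD, cut at about 29% in these data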
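Material: human MC4R-expressing U2OS cells. Probe or stimulus: Melanotan II challenge. Dosing: 6.5 µM single dose. Times: 30-min compound, 1-h challenge, 1-h detection, room temperature. Technique: TR-FRET with Eu-cAMP and labeled anti-cAMP, 671 nm. Replication: singlicate.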
m5-HT2A agonist: activates the mouse 5-HT2A serotonin receptor. CHO-K1 mHTR2A beta-arrestin complementation, luminescence; percent of 30 µM serotonin response. 360,000 compounds, 0.66% hits. activation, % at 7.6 µM. AID 624169;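 active = activation above a run cutoff, the mean activation of all tested compounds plus 3 SD, cut at about 14% in these data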
Target sequence (P35363 whole entry, looked up): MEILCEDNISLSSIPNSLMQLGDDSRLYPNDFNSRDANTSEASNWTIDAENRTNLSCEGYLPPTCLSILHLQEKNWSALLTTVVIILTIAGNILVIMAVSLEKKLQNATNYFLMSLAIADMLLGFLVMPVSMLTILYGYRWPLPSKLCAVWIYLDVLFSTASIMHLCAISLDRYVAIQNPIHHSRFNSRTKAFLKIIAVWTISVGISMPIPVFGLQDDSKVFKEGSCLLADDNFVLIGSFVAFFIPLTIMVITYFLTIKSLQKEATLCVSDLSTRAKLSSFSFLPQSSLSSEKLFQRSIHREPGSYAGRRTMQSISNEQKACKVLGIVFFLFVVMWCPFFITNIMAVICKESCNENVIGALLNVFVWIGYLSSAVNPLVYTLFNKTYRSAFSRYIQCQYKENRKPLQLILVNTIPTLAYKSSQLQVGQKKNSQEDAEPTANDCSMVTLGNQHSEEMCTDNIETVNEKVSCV
MC4R ag barr: human MC4R agonism via beta-arrestin; 360,000 compounds, 0.98% hits; AID 540308; U2OS MC4R beta-arrestin complementation, luminescence; percent of melanotan II response, DMSO zero; activation, % at 8.9 µM;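 active = activation above a per-plate cutoff, the mean activation of sample wells on that plate plus 3 SD, cut at about 8% in these data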
Numbers stand for hits; . = inactive; / = no result shown.

SMILES	AHR activator	FXN GAA850 act	MC4R antag cAMP	m5-HT2A agonist	MC4R ag barr
CCc1nc2ccc(C(=O)Nc3cccc(OC)c3)cn2c1N(CC)CCOC	/	.	.	.	.
O=C(CCN1C(=O)/C(=C/c2ccccc2)SC1=S)NNC(=O)c1cccnc1	.	.	.	.	8.8
Cc1cc(C(=O)Cn2cnc3ccc(Cl)cc3c2=O)c(C)n1C1CC1	/	.	.	.	.
Brc1ccc(-c2nc(-c3ccccn3)no2)o1	51	.	.	.	.
CCN(CC)C(=O)c1[nH]cnc1C(=O)Nc1ccccc1F	/	.	.	.	.
N#C/C(=N\Nc1ccc(Cl)cc1)C(N)=S	59.0	.	.	.	.
COc1ccccc1/C=C/C(=O)Nc1cccnc1	58.0	.	.	.	.
CC(=O)c1ccc(NC(=O)COC(=O)/C=C/c2cccs2)cc1	.	.	.	.	.
COc1ccc(C(=O)Nc2ccccc2N2CCCC2)cc1S(=O)(=O)N1CCOCC1	.	.	.	.	.
Brc1cc(Br)c2nc(-c3cccs3)ccc2c1	52	.	.	.	.
COC(=O)C1=C(C)N(CC2CC2)C(=NCc2cccc(C(F)(F)F)c2)N[C@H]1c1ccccc1	.	.	.	.	.
Cc1nsc(Nc2ccc([N+](=O)[O-])cc2)c1C#N	.	.	.	.	.
CC(C)Oc1ccc(CNS(=O)(=O)c2csc(C(N)=O)c2)cc1	.	.	.	.	.
O=C(Nc1nccs1)c1cc(Cl)nc2ccccc12	68	.	.	.	.
O=C(CNc1ccccc1)N/N=C/c1ccc2c(c1)OCO2	53	.	.	.	.
COc1ccc(C(=O)N/N=C/c2c[nH]c3ccccc23)cc1	56	.	.	.	.
COC(=O)c1[nH]c2cc(C)ccc2c1NC(=O)CN1CCN(c2ccccc2OC)CC1	.	.	.	.	.
Cc1nc2ccccc2c2oc(C(=O)NC3CC3)cc12	65.0	.	.	.	.
C=CCn1c(NC(=O)c2ccco2)nc2ccccc21	68.0	.	.	.	.
CCOc1cc(C(=O)Nc2cccnc2)cc(OCC)c1OCC	72.7	.	.	.	.
Cc1cccc(C)c1NC(=O)C(c1cc2ccccc2o1)N1CCN(C)CC1 (stereo not given)	/	/	/	.	/
Cn1ncc(Cl)c1C(=O)Nc1cc(C(F)(F)F)ccc1F	78	.	.	.	.
C(=N\Nc1nc(-c2ccccc2)cs1)/c1ccncc1	60.5	.	.	.	.
CCCCCCc1cc2cc(S(=O)(=O)c3ccc(Cl)cc3)c(=O)oc2cc1O	.	.	.	.	.
Cc1cc(/C=C(\C#N)C(=O)NCc2ccco2)c(C)n1C1CCCC1	.	.	.	.	.
SMILES	AHR activator	FXN GAA850 act	MC4R antag cAMP	m5-HT2A agonist	MC4R ag barr
N=c1n(Cc2ccc(Cl)cc2)c2ccccc2n1CC(O)COc1ccccc1 (stereo not given)	.	.	.	.	11.9
C#CCNC(=O)C1=C[C@@H](c2cn(C(C)=O)c3ccccc23)C[C@@H](OCCCCO)O1	65	.	.	.	.
CN(C)c1ccc(CNC(=O)CC[C@H]2O[C@@H](n3cnc4c(NC(=O)c5ccccc5)ncnc43)[C@H](O)[C@@H]2O)cc1	/	/	/	.	/
COc1ccc(OC)c(CNC(=O)CCCc2cn(C)c3ccccc23)c1	71	.	.	.	.
Cc1c(C(=O)O)cnc2cc(-c3ccc(Cl)cc3)nn12	.	.	.	.	.
COc1ccc(C(C)NC(=O)C2CCN(CCOc3ccc(Cl)cc3Cl)CC2)cc1OC (stereo not given)	/	.	.	.	.
CC(=O)Nc1ccc2c(c1)ncn2C1CCCCC1	.	.	.	.	.
C/C(=N/Nc1ccnc2cc(Cl)ccc12)c1ccc(O)cc1	56	.	.	.	.
Cc1cc2c(cc1C)NC(=O)CC(C(F)(F)C(F)(F)C(F)(F)F)=N2	.	.	.	.	8.7
COc1ccc(/C(N)=N/OC(=O)C2CCCCC2)cc1OC	.	9.0	.	.	.
COc1ccccc1-c1csc(C(NC(C)=O)c2ccc(F)c(F)c2)n1 (stereo not given)	/	.	.	.	.
COCCNC(=O)/C(C#N)=C/c1c(N2CCN(c3cccc(Cl)c3)CC2)nc2c(C)cccn2c1=O	.	.	.	.	.
N#Cc1c(NC(=O)CSc2ncccn2)oc(-c2ccccc2)c1-c1ccccc1	.	.	.	.	.
CCC(=O)Nc1cc(-c2nn(C)c(=O)c3ccccc23)ccc1OC	.	.	.	.	.
O=C(COC(=O)c1ccc(S(=O)(=O)N2CCCC2)cc1)Nc1cccc(Br)c1	.	.	.	.	.
CCCCn1nnnc1C(c1ccccc1)N1CCN(c2ncc(C(F)(F)F)cc2Cl)CC1 (stereo not given)	/	/	/	.	/
O=C(NC1CCCC1)C(c1ccncc1)N(Cc1ccccc1)C(=O)Cc1cccs1 (stereo not given)	.	.	.	.	.
O=C(CN1CCCc2ccccc21)N/N=C/c1ccc(O)cc1O	53.5	.	.	.	.
Cn1nc(-c2ccc(Cl)cc2)c2cc(C(=O)N3CCOCC3)sc21	55	.	.	.	.
Cc1ccc(SCc2ccc(C(=O)Nc3cccc([N+](=O)[O-])c3)cc2)cc1	.	.	.	.	27
Clc1cccc(-c2ccc(C3Nc4cccc5cccc(c45)N3)o2)c1	.	.	.	.	.
CC12CCC(=O)N1C(C(=O)Nc1cccc(F)c1)CS2 (stereo not given)	.	.	.	.	.
CCOC(=O)N(C)C[C@H]1OCc2cnnn2CCCC(=O)N([C@H](C)CO)C[C@H]1C	/	.	.	.	.
CCc1nc2sc3c(c2c(=O)n1N)CC(C)(C)OC3	.	.	.	.	.
CCN(CC)c1ccc(NC(=O)/C=C/c2cc(Br)ccc2OC)cc1	55	.	.	.	.
SMILES	AHR activator	FXN GAA850 act	MC4R antag cAMP	m5-HT2A agonist	MC4R ag barr
Cc1ccsc1/C=N/n1c(-c2ccncc2)n[nH]c1=S	.	.	.	.	.
COc1nc(-c2ccc(Cl)cc2)ccc1-c1noc(-c2ccco2)n1	.	.	.	.	.
O=C(O)C(Cc1cccs1)c1cccs1 (stereo not given)	/	.	.	.	.
O=C(NC(=S)Nc1ccccc1O)c1cccnc1	58	.	.	.	.
Cc1cccc(OCC(=O)Oc2ccc(Cl)cc2)c1	.	.	.	.	.
O=C(N/N=C/c1c[nH]c2ccccc12)c1ccn(Cc2ccc(Cl)cc2Cl)n1	50	.	.	.	.
CCCCCCSC1=C(C#N)C(c2ccccc2)CC(=O)N1 (stereo not given)	.	.	.	.	10
CC(=O)Oc1ccc(Cl)cc1CN(C(C)=O)C1CCCCC1	/	.	.	.	.
CSc1nc(SCc2ccccc2)[nH]c(=O)n1	/	.	.	.	.
CC(C)Oc1ccccc1/C=N/Nc1ccccc1[N+](=O)[O-]	55	.	.	.	.
CCc1nc2ccc(C(=O)Nc3ccc(OC)c(OC)c3)cn2c1N(CC)Cc1ccc(OC)c(OC)c1	/	.	.	.	.
CCOC(=O)c1[nH]c(C)c(C(=O)OCC(=O)N(C)C2CCS(=O)(=O)C2)c1C (stereo not given)	.	.	.	.	8.3
